# Laboratory results as given in publication PMC2744899 (Journal of the American Chemical Society, 2009).
# Several values for one entry are separate records, joined by “and”; a condition that tells them apart may be missing. Identical values can stand only once.
# Assays:
# [1] = system: scFv K7 displayed on the yeast cell-surface; assay: Fluorescence titration of dye into yeast surface-displayed K7; conditions: read-out: Kd Yeast-Displayed K7, 10^7 yeast cells, 1:1 binding model
# [2] = Thermal bleaching by singlet oxygen from sodium molybdate and H2O2; type: physicochemical; conditions: for loss of absorbance (bleaching): free dye 1 μM
# In short: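 Singlet oxygen was generated thermally from 50 mM Na2MoO4 plus 9.8 mM H2O2 (final) at pH 9.0, with ionic strength matched to standard wash buffer. Reactions used 1 µM dye, free (in H2O or D2O, followed by absorbance) or with 1 µM K7. Spectra were taken before molybdate addition, then every 10 min for 40 min.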
# [3] = Photobleaching of DIR/K7 by Xe lamp irradiation and fluoromodule regeneration; type: physicochemical
# [4] = Photobleaching by direct irradiation; type: physicochemical; conditions: compare Figures 3 and 10, per photons absorbed per dye molecule
Structure (SMILES),Kd [1],"bleaching in the presence of K7 ([2]; [Dye] = [K7] = 1 μM, pH 9, 40 min)","loss of absorbance (bleaching) ([2]; no K7, 90% D2O, pH 9, 40 min)","loss of absorbance (bleaching) ([2]; no K7, H2O, pH 9, after 40 min reaction)","loss of DIR fluorescence after irradiation ([3]; 1:1 DIR/K7 at 250 nM, λ > 455 nm, 15 min, H2O)","fluorescence restored after addition of another equivalent of DIR ([3]; after 15 min irradiation, one equivalent (250 nM) fresh DIR added)",photobleaching efficiency relative to DIR and α-CN-DIR [4]
"CN1/C(=C/C=C/c2cc[n+](CCCS(=O)(=O)[O-])c3ccccc23)C(C)(C)c2ccccc21 [DIR, dimethylindole red]",13.9 ± 3.2 nM,20%,74%,42%,55 (±7) % and 55%,89 % of the original value,
"CN1C(=Cc2cc[n+](C)c3ccccc23)Sc2ccccc21 [TO, thiazole orange]",,,,,,,> 100 fold
